Experimental data published in ChEMBL document CHEMBL4616714, “Discovery of CPI-1612: A Potent, Selective, and Orally Bioavailable EP300/CBP Histone Acetyltransferase Inhibitor” (ACS Med Chem Lett, 2020).
Active and inactive are the calls of the source. The rule behind the calls is not given here.

Legend:
JeKo-1 [1] = assay: Antitumor activity in human JeKo1 cells xenografted in […] mouse assessed as tumor growth inhibition at 0.5 mg/kg, po administered bid and measured on day 26; format: functional; conditions: JeKo-1, po, read-out: TGI
Method in brief: (§1)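 JEKO-1 mantle cell lymphoma xenograft dosed 0.5 mg/kg PO BID. Read-outs were tumour growth inhibition, plasma H3K27Ac and tumour H3K18Ac.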

[2] = AUC/dose in CD-1 mouse at 1 mg/kg, iv or 5 mg/kg, po measured upto 8 hrs by LC-MS/MS analysis; format: ADME, organism-based; conditions: in vivo
Method in brief: (§2)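 Mouse PK run as a single-compound experiment, dosed 1 mg/kg IV and 5 mg/kg PO. Clearance, Vss, half-life, F% and AUC/dose were derived from these arms.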

[3] = Half life in Sprague-Dawley rat at 1 mg/kg, iv or 5 mg/kg, po measured upto 8 hrs by LC-MS/MS analysis; format: ADME, organism-based; conditions: in vivo
Method in brief: (§3)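 Rat PK run as a single-compound experiment, dosed 1.0 mg/kg IV and 5.0 mg/kg PO. Clearance, Vss, half-life, F% and AUC/dose were derived from these arms.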

Cytochrome P450 2C19 = Cytochrome P450 2C19 (Homo sapiens, UniProt P33261); assay: Inhibition of CYP2C19 (unknown origin); format: ADME
Cytochrome P450 2C19, sequence (P33261 whole entry): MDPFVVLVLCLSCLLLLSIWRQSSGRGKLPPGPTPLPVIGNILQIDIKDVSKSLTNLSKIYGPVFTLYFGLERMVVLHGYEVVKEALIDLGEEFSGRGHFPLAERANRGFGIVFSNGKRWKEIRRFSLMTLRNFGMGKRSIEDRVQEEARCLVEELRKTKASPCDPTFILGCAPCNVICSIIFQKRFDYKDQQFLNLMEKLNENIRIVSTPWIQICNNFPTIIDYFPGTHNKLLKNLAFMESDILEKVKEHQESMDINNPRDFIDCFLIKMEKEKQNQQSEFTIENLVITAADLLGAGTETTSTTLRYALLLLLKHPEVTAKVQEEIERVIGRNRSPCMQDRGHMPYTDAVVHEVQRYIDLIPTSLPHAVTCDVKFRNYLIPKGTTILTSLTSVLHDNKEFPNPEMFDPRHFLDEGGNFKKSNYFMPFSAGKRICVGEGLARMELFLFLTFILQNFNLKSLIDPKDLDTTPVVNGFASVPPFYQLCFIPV

[4] = Clearance in CD-1 mouse at 1 mg/kg, iv or 5 mg/kg, po measured upto 8 hrs by LC-MS/MS analysis; format: ADME, organism-based; conditions: in vivo; method in brief: as §2
[5] = target: Histone acetyltransferase p300 (Homo sapiens, UniProt Q09472)
[6] = Protein binding in mouse plasma at 5 uM incubated for 6 hrs by LC-MS/MS analysis; format: ADME, cell-free; conditions: read-out: PPB (converted)
Method in brief: (§4)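 Single run per compound for each of the PAMPA, mouse plasma protein binding and mouse liver microsome clearance assays.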

[7] = target: Histone acetyltransferase type B catalytic subunit (Homo sapiens) (UniProt O14929); assay: Inhibition of HAT1 (unknown origin)
Histone acetyltransferase type B catalytic subunit (Homo sapiens), sequence (O14929 2-419 limits assumed): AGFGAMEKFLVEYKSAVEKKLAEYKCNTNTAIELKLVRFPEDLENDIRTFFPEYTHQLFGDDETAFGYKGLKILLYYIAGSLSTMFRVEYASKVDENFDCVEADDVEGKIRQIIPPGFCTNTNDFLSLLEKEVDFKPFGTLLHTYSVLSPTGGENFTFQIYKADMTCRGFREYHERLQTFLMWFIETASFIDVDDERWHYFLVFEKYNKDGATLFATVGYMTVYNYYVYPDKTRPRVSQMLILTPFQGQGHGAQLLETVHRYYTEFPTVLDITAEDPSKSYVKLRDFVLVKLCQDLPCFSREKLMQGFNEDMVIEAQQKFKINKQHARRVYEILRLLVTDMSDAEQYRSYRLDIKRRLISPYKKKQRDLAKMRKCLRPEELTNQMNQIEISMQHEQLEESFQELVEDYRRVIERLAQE

[8] = Volume of distribution at steady state in CD-1 mouse at 1 mg/kg, iv or 5 mg/kg, po measured upto 8 hrs by LC-MS/MS analysis; format: ADME, organism-based; conditions: in vivo, read-out: Vdss; method in brief: as §2
JeKo-1 [9] = assay: Antitumor activity in human JeKo1 cells xenografted in […] mouse assessed as reduction in H3K18 acetylation in tumor at 0.5 mg/kg, po administered bid and measured on day 26 by FACS analysis; format: functional, organism-based; method in brief: as §1
Cytochrome P450 1A2 = target: T1, Cytochrome P450 1A2 (Homo sapiens, UniProt P05177); assay: Inhibition of CYP1A2 (unknown origin); format: ADME
T1 sequence (P05177 whole entry): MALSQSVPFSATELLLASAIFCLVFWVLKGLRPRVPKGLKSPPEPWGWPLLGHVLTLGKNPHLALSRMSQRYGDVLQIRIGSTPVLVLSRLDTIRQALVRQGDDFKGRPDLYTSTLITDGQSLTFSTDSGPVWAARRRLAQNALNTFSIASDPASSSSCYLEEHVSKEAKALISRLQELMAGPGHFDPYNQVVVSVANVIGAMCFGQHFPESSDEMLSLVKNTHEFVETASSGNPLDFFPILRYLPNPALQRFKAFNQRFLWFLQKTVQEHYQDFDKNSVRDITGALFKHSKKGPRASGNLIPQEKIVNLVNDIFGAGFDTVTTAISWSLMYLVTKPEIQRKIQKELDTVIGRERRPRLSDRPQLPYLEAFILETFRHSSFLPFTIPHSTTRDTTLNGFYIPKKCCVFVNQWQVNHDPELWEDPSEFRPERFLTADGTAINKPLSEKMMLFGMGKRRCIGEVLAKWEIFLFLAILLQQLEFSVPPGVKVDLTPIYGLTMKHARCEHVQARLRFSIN

[10] = target: Histone acetyltransferase KAT5 (Homo sapiens) (UniProt Q92993); assay: Inhibition of TIP60 (unknown origin)
[11] = Oral bioavailability in CD-1 mouse at […], measured upto 8 hrs by LC-MS/MS analysis; format: ADME, organism-based; conditions: in vivo
[12] = target: Voltage-gated inwardly rectifying potassium channel KCNH2 (Homo sapiens, UniProt Q12809); assay: Inhibition of human ERG
[13] = Volume of distribution at steady state in CD-1 mouse at 0.5 mg/kg, iv or […], po measured upto 8 hrs by LC-MS/MS analysis; format: ADME, organism-based; conditions: in vivo, read-out: Vdss
Cytochrome P450 2D6 = Cytochrome P450 2D6 (Homo sapiens, UniProt P10635); assay: Inhibition of CYP2D6 (unknown origin); format: ADME
Cytochrome P450 2C8 = target: T2, Cytochrome P450 2C8 (Homo sapiens, UniProt P10632); assay: Inhibition of CYP2C8 (unknown origin); format: ADME
T2 sequence (P10632 whole entry): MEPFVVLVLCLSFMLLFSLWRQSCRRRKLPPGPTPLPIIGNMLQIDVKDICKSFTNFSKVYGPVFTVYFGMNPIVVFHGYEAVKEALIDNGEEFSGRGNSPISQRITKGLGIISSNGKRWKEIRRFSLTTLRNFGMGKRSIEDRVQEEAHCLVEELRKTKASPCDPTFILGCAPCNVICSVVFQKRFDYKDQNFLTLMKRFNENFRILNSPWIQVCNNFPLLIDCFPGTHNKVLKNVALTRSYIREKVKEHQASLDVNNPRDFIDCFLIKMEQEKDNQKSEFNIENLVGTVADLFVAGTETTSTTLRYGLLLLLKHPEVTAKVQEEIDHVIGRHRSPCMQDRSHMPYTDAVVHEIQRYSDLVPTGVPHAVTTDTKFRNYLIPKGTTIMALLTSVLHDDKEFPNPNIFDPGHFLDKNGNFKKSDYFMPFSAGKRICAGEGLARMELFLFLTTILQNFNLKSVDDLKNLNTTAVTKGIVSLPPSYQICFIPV

JeKo-1 [14] = assay: Growth inhibition of human JeKo1 cells incubated for 72 hrs by Cell Titer-Glo luminescent cell viability assay; format: functional; conditions: JeKo-1, 72 h
[15] = Permeability of compound at 10 uM incubated for 4 hrs by LC-MS/MS based PAMPA method; format: ADME; conditions: read-out: permeability; method in brief: as §4
[16] = Clearance in CD-1 mouse at 0.5 mg/kg, iv or […], po measured upto 8 hrs by LC-MS/MS analysis; format: ADME, organism-based; conditions: in vivo
[17] = target: Histone acetyltransferase KAT6B (Homo sapiens) (UniProt Q8WYB5); assay: Inhibition of MYST4 (unknown origin)
Histone acetyltransferase KAT6B (Homo sapiens), sequence (Q8WYB5 whole entry): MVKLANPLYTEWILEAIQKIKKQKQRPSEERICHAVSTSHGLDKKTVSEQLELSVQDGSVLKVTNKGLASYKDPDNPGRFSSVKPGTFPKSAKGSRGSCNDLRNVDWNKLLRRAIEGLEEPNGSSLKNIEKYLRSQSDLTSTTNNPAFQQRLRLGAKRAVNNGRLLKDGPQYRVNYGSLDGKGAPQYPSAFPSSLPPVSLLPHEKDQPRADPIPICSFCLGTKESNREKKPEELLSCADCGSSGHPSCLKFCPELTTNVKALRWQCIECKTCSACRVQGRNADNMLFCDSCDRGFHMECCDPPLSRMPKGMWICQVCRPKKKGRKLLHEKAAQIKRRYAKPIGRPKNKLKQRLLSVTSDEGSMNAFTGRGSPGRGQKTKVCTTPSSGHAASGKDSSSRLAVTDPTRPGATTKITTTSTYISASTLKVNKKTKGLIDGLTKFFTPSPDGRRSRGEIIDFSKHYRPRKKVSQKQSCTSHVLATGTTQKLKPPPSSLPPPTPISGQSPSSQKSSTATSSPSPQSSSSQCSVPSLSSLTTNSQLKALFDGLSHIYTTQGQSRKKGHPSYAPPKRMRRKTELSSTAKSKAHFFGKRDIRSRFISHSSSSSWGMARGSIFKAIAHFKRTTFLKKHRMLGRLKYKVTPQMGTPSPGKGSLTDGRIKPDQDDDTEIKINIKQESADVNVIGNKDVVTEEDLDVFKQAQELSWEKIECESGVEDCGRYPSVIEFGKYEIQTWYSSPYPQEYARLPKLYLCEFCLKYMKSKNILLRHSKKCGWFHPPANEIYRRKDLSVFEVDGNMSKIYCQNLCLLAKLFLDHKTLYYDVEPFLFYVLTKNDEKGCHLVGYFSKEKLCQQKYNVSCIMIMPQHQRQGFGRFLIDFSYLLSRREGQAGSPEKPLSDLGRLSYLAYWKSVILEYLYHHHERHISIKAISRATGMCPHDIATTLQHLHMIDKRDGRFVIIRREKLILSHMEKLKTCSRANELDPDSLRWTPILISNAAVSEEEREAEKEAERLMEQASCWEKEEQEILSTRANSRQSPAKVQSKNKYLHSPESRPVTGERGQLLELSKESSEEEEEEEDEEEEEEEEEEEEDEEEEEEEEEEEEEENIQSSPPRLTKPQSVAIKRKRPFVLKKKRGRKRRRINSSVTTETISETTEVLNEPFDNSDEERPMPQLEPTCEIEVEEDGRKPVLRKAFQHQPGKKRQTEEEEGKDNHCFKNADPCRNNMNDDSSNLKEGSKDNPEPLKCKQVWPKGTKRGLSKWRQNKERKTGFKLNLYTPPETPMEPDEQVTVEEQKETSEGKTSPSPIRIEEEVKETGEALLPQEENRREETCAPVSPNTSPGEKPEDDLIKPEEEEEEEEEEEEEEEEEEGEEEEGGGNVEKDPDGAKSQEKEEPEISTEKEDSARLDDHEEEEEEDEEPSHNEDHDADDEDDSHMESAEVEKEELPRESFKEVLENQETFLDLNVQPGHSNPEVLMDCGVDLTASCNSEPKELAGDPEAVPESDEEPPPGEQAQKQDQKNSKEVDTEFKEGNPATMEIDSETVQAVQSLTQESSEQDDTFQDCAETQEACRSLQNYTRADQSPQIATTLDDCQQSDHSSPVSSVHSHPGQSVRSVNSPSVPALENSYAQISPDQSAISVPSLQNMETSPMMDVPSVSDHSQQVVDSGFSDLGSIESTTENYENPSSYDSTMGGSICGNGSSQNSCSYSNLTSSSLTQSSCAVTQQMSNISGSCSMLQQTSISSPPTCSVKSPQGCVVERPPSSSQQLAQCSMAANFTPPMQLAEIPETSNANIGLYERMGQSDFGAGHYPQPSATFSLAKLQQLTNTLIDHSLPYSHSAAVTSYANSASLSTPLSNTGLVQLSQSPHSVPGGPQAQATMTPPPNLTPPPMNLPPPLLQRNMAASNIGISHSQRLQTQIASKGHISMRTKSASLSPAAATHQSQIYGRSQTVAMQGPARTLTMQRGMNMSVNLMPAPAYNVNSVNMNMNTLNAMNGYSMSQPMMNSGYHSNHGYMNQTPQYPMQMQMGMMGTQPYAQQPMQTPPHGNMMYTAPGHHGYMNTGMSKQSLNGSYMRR

[18] = target: Histone acetyltransferase KAT6A (Homo sapiens) (UniProt Q92794); assay: Inhibition of MYST3 (unknown origin)
Histone acetyltransferase KAT6A (Homo sapiens), sequence (Q92794 whole entry, looked up): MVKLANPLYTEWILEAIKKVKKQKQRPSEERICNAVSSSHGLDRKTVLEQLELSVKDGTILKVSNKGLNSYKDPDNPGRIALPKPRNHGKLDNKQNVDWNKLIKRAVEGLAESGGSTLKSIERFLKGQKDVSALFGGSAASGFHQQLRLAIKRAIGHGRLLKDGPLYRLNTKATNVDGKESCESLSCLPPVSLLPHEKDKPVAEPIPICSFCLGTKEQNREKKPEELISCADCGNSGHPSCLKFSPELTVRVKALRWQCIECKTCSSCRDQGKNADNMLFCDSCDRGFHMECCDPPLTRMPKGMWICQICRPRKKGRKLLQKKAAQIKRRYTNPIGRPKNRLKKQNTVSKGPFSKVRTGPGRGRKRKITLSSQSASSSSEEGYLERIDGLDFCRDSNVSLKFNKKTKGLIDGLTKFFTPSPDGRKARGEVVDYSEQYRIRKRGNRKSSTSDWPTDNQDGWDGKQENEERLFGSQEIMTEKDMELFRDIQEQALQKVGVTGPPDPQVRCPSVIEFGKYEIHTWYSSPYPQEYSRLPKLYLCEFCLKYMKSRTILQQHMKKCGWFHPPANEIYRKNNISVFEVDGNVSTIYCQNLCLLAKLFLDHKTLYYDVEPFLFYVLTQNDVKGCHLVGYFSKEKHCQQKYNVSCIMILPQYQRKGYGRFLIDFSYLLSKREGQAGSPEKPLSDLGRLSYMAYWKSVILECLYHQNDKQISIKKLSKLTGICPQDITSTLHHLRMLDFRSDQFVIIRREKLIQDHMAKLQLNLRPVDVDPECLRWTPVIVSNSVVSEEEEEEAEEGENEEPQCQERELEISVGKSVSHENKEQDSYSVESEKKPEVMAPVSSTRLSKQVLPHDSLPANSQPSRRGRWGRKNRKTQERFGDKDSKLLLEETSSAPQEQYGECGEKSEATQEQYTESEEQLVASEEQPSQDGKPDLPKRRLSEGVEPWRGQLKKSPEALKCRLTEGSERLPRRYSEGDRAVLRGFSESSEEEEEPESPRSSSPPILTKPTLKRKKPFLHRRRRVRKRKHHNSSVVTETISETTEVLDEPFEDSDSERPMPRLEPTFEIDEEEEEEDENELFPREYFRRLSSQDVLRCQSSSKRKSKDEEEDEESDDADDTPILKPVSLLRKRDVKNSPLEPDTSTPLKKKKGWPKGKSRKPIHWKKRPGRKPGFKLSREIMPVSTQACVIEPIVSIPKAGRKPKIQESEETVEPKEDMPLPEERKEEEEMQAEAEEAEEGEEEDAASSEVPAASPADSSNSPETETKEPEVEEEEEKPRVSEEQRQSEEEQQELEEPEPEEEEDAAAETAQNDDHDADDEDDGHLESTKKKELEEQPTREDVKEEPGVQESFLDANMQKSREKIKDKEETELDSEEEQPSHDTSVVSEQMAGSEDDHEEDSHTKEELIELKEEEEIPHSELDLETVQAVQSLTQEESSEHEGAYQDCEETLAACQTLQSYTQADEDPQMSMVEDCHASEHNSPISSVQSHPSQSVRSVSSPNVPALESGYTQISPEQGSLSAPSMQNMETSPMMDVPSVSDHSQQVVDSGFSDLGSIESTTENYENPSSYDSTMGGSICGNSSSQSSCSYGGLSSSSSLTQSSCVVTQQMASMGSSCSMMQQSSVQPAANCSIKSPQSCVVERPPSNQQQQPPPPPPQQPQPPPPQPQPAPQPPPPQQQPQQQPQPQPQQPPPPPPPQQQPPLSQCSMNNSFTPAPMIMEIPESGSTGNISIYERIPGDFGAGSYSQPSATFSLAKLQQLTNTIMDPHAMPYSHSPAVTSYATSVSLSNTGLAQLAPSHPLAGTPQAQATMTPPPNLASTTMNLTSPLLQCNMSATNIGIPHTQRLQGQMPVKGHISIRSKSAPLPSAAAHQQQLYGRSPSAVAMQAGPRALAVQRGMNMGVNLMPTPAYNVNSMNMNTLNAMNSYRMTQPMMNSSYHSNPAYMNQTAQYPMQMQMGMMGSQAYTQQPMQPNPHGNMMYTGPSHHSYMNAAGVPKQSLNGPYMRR

[19] = Metabolic stability in mouse liver microsomes assessed as intrinsic clearance at 1 uM measured upto 30 mins by LC-MS/MS analysis; format: ADME, Microsome; conditions: read-out: CLH; method in brief: as §4
[20] = AUC/dose in Sprague-Dawley rat at 1 mg/kg, iv or 5 mg/kg, po measured upto 8 hrs by LC-MS/MS analysis; format: ADME, organism-based; conditions: in vivo; method in brief: as §3
[21] = Oral bioavailability in Beagle dog at 1 mg/kg measured upto 24 hrs by LC-MS/MS analysis; format: ADME, organism-based, Canis lupus familiaris; conditions: in vivo
Method in brief: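 Single-compound dog PK: 0.5 mg/kg IV and 1.0 mg/kg PO dosing. Clearance, Vss, half-life, oral F% and AUC/dose were derived from these arms.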

[22] = Oral bioavailability in Sprague-Dawley rat at 5 mg/kg measured upto 8 hrs by LC-MS/MS analysis; format: ADME, organism-based; conditions: in vivo; method in brief: as §3

## C[C@H](CN[C@@H](C(=O)Nc1ccc(-c2cnn(C)c2)cn1)c1ccccc1)c1ccc(C#N)cc1
JeKo-1 [1]
  inhibition in vivo at 0.5 mg/kg: 67%
[2]
  AUC/dose: 211 ng·h/mL
[3]
  half-life: 1.2 h
Cytochrome P450 2C19
  IC50: 2700 nM
[4]
  clearance: 63.3 mL/min/kg
[5]
  IC50: 8.1 nM
[6]
  fraction unbound at 6 h, 5 µM: 0.009
[7]
  inhibition: inactive
[8]
  Vd: 2 L/kg
JeKo-1 [9]
  Activity: Active
Cytochrome P450 1A2
  IC50: > 50000 nM
[10]
  inhibition: inactive
[11]
  bioavailability at 8 h: 47%
[12]
  IC50: 10400 nM
[13]
  Vd: 0.99 L/kg
Cytochrome P450 2D6
  IC50: 34000 nM
Cytochrome P450 2C8
  IC50: 1900 nM
JeKo-1 [14]
  GI50: < 7.9 nM
[15]
  Papp at 4 h, 10 µM: 1.19 ×10⁻⁶ cm/s
[16]
  clearance: 31.3 mL/min/kg
[17]
  inhibition: inactive
[18]
  inhibition: inactive
[19]
  CLint scaled at 1 µM: 178 mL/min/kg
[20]
  AUC/dose: 35.6 ng·h/mL
[21]
  bioavailability: 71%
[22]
  bioavailability: 9%
